Experiments:
[1] = biological target: Receptor tyrosine-protein kinase erbB-2 (Homo sapiens, UniProt P04626); assay: Inhibition of ERBB2 (unknown origin)
Outline: (§1)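 Biochemical (cell-free) assay within a panel of 24 protein kinases. Results reported as IC50 values. Procedure as described in earlier work.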

[2] = biological target: T1, Ephrin type-B receptor 4 (Homo sapiens, UniProt P54760); assay: Inhibition of EPHB4 (unknown origin); outline: as §1
T1 sequence (P54760 whole entry): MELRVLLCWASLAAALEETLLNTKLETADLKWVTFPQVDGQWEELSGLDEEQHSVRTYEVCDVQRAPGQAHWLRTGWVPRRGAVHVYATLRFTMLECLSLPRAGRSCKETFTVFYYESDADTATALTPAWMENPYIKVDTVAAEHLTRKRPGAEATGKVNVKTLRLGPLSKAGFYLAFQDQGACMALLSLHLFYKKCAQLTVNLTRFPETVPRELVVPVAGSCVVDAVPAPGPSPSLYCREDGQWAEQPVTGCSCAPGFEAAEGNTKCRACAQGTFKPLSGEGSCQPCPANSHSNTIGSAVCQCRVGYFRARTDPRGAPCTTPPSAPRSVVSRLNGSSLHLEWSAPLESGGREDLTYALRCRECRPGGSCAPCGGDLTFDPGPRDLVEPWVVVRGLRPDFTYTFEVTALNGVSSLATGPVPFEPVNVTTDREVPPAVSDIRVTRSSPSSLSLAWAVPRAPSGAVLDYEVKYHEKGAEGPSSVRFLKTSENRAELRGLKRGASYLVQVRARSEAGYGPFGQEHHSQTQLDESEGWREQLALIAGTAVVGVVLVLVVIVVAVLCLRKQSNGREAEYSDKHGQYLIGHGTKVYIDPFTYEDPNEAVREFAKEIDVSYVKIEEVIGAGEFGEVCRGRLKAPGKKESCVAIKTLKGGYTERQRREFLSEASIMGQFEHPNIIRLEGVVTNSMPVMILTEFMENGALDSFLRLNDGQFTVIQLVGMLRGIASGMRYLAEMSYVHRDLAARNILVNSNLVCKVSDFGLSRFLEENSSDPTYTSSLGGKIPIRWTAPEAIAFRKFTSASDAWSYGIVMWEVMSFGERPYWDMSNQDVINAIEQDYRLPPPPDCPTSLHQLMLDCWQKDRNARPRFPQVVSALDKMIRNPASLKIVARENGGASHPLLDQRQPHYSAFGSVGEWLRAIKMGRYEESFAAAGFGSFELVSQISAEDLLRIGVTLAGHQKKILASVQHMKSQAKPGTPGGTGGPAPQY

Sequence of Receptor tyrosine-protein kinase erbB-2 (P04626 whole entry): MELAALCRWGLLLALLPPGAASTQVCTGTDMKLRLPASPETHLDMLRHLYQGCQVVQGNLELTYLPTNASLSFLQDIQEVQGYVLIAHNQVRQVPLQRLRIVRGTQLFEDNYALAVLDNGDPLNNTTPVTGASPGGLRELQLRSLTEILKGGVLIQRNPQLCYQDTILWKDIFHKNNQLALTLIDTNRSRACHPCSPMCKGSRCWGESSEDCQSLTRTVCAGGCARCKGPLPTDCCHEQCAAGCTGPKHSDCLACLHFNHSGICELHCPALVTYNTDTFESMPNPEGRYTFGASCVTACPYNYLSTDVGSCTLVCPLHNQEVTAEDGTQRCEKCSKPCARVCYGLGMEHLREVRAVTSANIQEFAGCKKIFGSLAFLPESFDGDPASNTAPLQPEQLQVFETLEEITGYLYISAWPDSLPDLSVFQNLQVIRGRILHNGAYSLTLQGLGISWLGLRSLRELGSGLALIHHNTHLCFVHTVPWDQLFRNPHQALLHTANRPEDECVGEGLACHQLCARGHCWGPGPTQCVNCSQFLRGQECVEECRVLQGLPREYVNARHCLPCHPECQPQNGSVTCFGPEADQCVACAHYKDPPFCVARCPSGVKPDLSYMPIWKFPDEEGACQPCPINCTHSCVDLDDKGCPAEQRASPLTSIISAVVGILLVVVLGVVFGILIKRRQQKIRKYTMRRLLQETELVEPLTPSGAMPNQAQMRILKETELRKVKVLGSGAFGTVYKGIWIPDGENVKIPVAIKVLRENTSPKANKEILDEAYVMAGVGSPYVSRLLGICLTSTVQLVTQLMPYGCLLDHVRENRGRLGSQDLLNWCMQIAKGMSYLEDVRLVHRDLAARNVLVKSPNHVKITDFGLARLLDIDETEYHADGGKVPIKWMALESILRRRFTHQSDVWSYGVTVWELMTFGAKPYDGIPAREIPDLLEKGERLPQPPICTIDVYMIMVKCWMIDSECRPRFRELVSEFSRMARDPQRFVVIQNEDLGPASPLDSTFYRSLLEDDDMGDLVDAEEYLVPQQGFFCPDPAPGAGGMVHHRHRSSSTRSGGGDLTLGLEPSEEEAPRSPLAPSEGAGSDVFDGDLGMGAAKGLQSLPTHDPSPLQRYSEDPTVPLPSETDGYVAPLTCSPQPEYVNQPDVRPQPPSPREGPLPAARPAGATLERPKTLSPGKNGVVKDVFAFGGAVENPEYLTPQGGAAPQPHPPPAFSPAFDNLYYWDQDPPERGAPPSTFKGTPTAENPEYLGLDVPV

SMILES | IC50 [1] | IC50 [2]
O=NC(Cc1cc(Br)c(O)c(-c2cc(CC(N=O)C(=O)NCCc3ccc(O)c(Br)c3)cc(Br)c2O)c1)C(=O)NCCc1ccc(O)c(Br)c1 (stereo not drawn) [BASTADIN 3] | 2.1 µM | 
O=NC(Cc1cc(Br)c(O)c(Oc2ccc(CCNC(=O)C(Cc3cc(Br)c(O)c(-c4cc(CC(N=O)C(=O)NCCc5ccc(O)c(Br)c5)cc(Br)c4O)c3)N=O)cc2Br)c1)C(=O)NCCc1ccc(O)c(Br)c1 (stereo not drawn) [Sesquibastadin 1] | 2.1 µM | 3.4 µM

— BindingDB's records for doi:10.1021/np300764u (Heinrich-Heine University, 2013)
